What all share (assay type): functional
Experiment [1] in a line: Cytotoxicity against human leukemia cells after 48 hrs. The settings on record: for GI50 / TGI: Leukemia cell. The method, boiled down:
(§1)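 NCI 60-line panel. Compounds were dissolved in DMSO and tested at five 10-fold dilutions, the highest 10^-4 M (10^-3 M where footnoted), over 48 h of incubation. The readouts were GI50, TGI and LC50 in μM, with the panel mean also given. Only compounds passing a 10^-5 M single-dose prescreen were tested; some were repeated and averaged over two experiments.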

The nature of experiment [2]: Cytotoxicity against human NSCLC cells after 48 hrs. The procedure, abridged: as §1
A short description of experiment [3]: Cytotoxicity against human colon cancer cells after 48 hrs. The note with it: Cancer cell lines; for CC50: read-out: LC50 (the source's name). The method, boiled down: as §1
Experiment [4] can be described thus: Cytotoxicity against human melanoma cells after 48 hrs. The settings on record: Melanoma cell. The method, boiled down:
as §1

Experiment [5] is described as follows: Cytotoxicity against human ovarian cancer cells after 48 hrs. The settings on record: Cancer cell lines. The procedure, abridged:
as §1

The nature of experiment [6]: Cytotoxicity against human renal cancer cells after 48 hrs. The settings on record: Cancer cell lines. The procedure, abridged: as §1
A short description of experiment [7]: Cytotoxicity against human prostate cancer cells after 48 hrs. The note with it: Cancer cell lines; for CC50: read-out: LC50 (the source's name). The method, boiled down:
as §1

Experiment [8] is described as follows: Cytotoxicity against human breast cancer cells after 48 hrs. The note with it: Cancer cell lines; for CC50: read-out: LC50 (the source's name). The procedure, abridged: as §1
The nature of experiment [9]: Cytotoxicity against human CNS cancer cells after 48 hrs. The note with it: Cancer cell lines; for CC50: read-out: LC50 (the source's name). The method, boiled down: as §1

The structures appear in SMILES notation.

Regarding `O=C1/C(=C/c2c(Cl)[nH]c3ccccc23)c2ccccc2N1Cc1ccccc1`, the GI50 was determined as 2.95 µM in [1]; 6.61 µM in experiment [2]; 4.17 µM in experiment [3]; 5.13 µM in [4]; 9.12 µM in experiment [5]; 5.25 µM in experiment [6]. Also, the results for the GI50 in experiment [7], in [8] and in experiment [9] were 6.17 µM, 4.17 µM and 4.9 µM, respectively. Further, the TGI in experiment [1] turned out to be 21.4 µM; in experiment [2], 85.1 µM; in experiment [3], 79.4 µM; in experiment [4], 61.7 µM; in [5] it was 79.4 µM; in experiment [6], 77.6 µM. Also, the TGI in experiment [8] is 56.2 µM; in experiment [9] it was 69.2 µM.

Regarding `O=C1Nc2ccccc2/C1=C\c1c(Cl)n(CCCc2ccccc2)c2ccccc12`, the GI50 is 8.91 µM in [1]; 14.1 µM in [2]; 12 µM in experiment [3]; 13.8 µM in experiment [4]; 12 µM in [5]; 13.8 µM in [6]. Moreover, the GI50 in [7] came out at 19.1 µM; in experiment [8] it was 10 µM; in [9], 16.6 µM. In addition, the TGI in [1] is 50.1 µM; in experiment [2], 72.4 µM; in experiment [3] it was 60.3 µM; in experiment [4], 67.6 µM; in [5], 72.4 µM; in [6] it was 67.6 µM. The TGI amounted to 72.4 µM in [8] and 75.9 µM in [9].

`O=C1Nc2ccc(Cl)cc2/C1=C\c1c(Cl)n(CCCc2ccccc2)c2ccccc12`: the GI50 amounted to 2.88 µM in experiment [1]; 2.24 µM in experiment [2]; 1.95 µM in experiment [3]; 2.04 µM in [4]; 2.45 µM in [5]; 1.86 µM in experiment [6]. Also, the values for the GI50 in experiment [7], in [8] and in [9] were 2 µM, 2.19 µM and 2.82 µM, respectively. Moreover, the concentration for total growth inhibition (TGI) in [1] was 81.3 µM; in [2], 8.91 µM; in [3], 5.62 µM; in experiment [4], 5.75 µM; in [5], 23.4 µM; in [6], 9.77 µM. The TGI was 6.46 µM in experiment [7], 9.12 µM in experiment [8] and 10.2 µM in experiment [9]. Also, the LC50 was found to be 28.8 µM in [2], 35.5 µM in [4], 60.3 µM in experiment [5] and 17.8 µM in experiment [6]. The CC50 in experiment [3] came out at 19.1 µM; in experiment [7] it was 34.7 µM; in experiment [8], 42.7 µM; in experiment [9], 50.1 µM.

Compound `COc1cc2c(/C=C3/C(=O)Nc4cccc(Cl)c43)c(Cl)n(Cc3cc(OC)c(OC)c(OC)c3)c2cc1C` yielded an LC50 (concentration giving 50% net cell kill) in [1] of 51.3 µM. Besides, the GI50 in experiment [1] turned out to be 2.45 µM; in experiment [2] it was 3.24 µM; in [3], 2.88 µM; in [4], 2.88 µM; in [5], 3.98 µM; in [6], 3.24 µM. Moreover, the GI50 worked out at 1.91 µM in [7], 2.95 µM in experiment [8] and 3.02 µM in [9]. Also, the TGI in [1] amounted to 14.1 µM; in experiment [2] it was 12 µM; in [3], 10 µM; in experiment [4], 8.91 µM; in experiment [5] it was 22.9 µM; in [6], 11.8 µM. Besides, the values for the TGI in [7], in [8] and in experiment [9] were 5.13 µM, 15.1 µM and 12.6 µM, respectively. Besides, the LC50 in [2] is 47.9 µM; in [4], 51.3 µM; in [5], 66.1 µM; in experiment [6], 45.7 µM. The CC50 in [3] came out at 51.3 µM; in [7], 17.4 µM; in [8], 61.7 µM; in experiment [9], 40.7 µM.

As for `COc1ccc2c(c1)/C(=C\c1c(Cl)n(C/C=C/c3ccccc3)c3ccccc13)C(=O)N2`, the GI50 was found to be 2 µM in [1]; 2.24 µM in experiment [2]; 1.32 µM in [3]; 2.4 µM in [4]; 2.09 µM in experiment [5]; 1.91 µM in experiment [6]. The GI50 in experiment [7] was found to be 2.09 µM; in experiment [8], 1.86 µM; in [9], 2.04 µM. Also, the TGI came out at 37.1 µM in experiment [2]; 21.9 µM in [3]; 38.9 µM in experiment [4]; 41.7 µM in experiment [5]; 30.2 µM in experiment [6]; 16.2 µM in experiment [7]. In experiment [8], this compound showed a TGI of 36.3 µM.

Take `COc1cc2c(cc1C)NC(=O)/C2=C/c1c(Cl)n(Cc2cc(OC)c(OC)c(OC)c2)c2cc(C)c(OC)cc12`: the GI50 in [1] turned out to be 3.24 µM; in [2] it was 11 µM; in experiment [3], 16.6 µM; in experiment [4] it was 25.1 µM; in experiment [5] it was 30.9 µM; in experiment [6], 38.9 µM. In addition, the GI50 in experiment [7] was 5.5 µM; in experiment [8], 10 µM; in experiment [9], 49 µM. Also, the TGI in [1] came to 42.7 µM; in experiment [2], 66.1 µM; in experiment [7], 87.1 µM.

Regarding `COc1cc2c(/C=C3/C(=O)Nc4ccc(Cl)cc43)c(Cl)n(Cc3cc(OC)c(OC)c(OC)c3)c2cc1C`, in experiment [1], the LC50 (concentration giving 50% net cell kill) was determined as 15.8 µM. Also, the GI50 is 1.86 µM in [1]; 2.29 µM in experiment [2]; 2.19 µM in [3]; 2.29 µM in [4]; 3.72 µM in experiment [5]; 2.95 µM in experiment [6]. Moreover, the GI50 in experiment [7] stood at 1.78 µM; in experiment [8], 2.09 µM; in [9], 2.34 µM. Besides, the TGI in experiment [1] stood at 4.79 µM; in [2], 5.89 µM; in experiment [3] it was 5.62 µM; in [4] it was 5.75 µM; in experiment [5] it was 13.8 µM; in [6], 7.24 µM. For the same compound, the results for the TGI in experiment [7], in experiment [8] and in [9] were 3.89 µM, 5.5 µM and 6.03 µM, respectively. Moreover, the LC50 in experiment [2] is 16.2 µM; in experiment [4], 17.8 µM; in experiment [5], 39.8 µM; in experiment [6], 18.6 µM. Besides, the CC50 turned out to be 29.5 µM in [3], 8.91 µM in experiment [7], 22.4 µM in experiment [8] and 23.4 µM in experiment [9].

`COc1c(/C=C2/C(=O)Nc3ccccc32)c2ccccc2n1-c1ccccc1` registered an LC50 (concentration giving 50% net cell kill) in experiment [1] of 50.1 µM. The GI50 in experiment [1] was 0.52 µM; in [2], 2.14 µM; in experiment [3] it was 1.05 µM; in experiment [4], 1.48 µM; in experiment [5] it was 1.38 µM; in experiment [6], 1.12 µM. Also, the GI50 in experiment [7] was found to be 1.12 µM; in [8] it was 1.23 µM; in experiment [9], 2.19 µM. In addition, the TGI was determined as 2.63 µM in experiment [1]; 8.32 µM in [2]; 3.24 µM in experiment [3]; 3.98 µM in experiment [4]; 4.07 µM in [5]; 4.07 µM in experiment [6]. The TGI in experiment [7] came out at 3.47 µM; in experiment [8], 4.47 µM; in experiment [9] it was 8.51 µM. For the same compound, the LC50 in experiment [2] came to 27.5 µM; in experiment [4], 10.5 µM; in [5], 15.8 µM; in [6], 13.2 µM. The CC50 amounted to 7.94 µM in experiment [3], 19.1 µM in experiment [7], 27.5 µM in experiment [8] and 30.9 µM in experiment [9].

In the case of `COc1ccc(OC)c2c1NC(=O)/C2=C/c1c(Cl)[nH]c2ccccc12`, the GI50 was determined as 1.51 µM in experiment [1]; 3.55 µM in [2]; 2.24 µM in experiment [3]; 3.39 µM in experiment [4]; 2.51 µM in experiment [5]; 3.39 µM in [6]. In addition, the GI50 worked out at 3.47 µM in [7], 1.62 µM in [8] and 2.75 µM in experiment [9]. Moreover, the TGI came to 56.2 µM in [1]; 22.4 µM in [2]; 8.91 µM in [3]; 16.2 µM in experiment [4]; 15.1 µM in experiment [5]; 16.2 µM in [6]. Moreover, the TGI in experiment [7] was 19.9 µM; in experiment [8], 12.6 µM; in experiment [9] it was 13.5 µM. Besides, the LC50 in experiment [2] stood at 74.1 µM; in [4] it was 46.8 µM; in experiment [5] it was 41.7 µM; in [6], 53.7 µM. Further, the CC50 in experiment [3] was 33.9 µM; in experiment [7], 51.3 µM; in [8], 64.6 µM; in experiment [9], 44.7 µM.

For the origin of these results see ChEMBL document CHEMBL3232816, “Substituted E-3-(3-indolylmethylene)1,3-dihydroindol-2-ones with antiproliferative activity. Study of the effects on HL-60 leukemia cells” (2014).
